Assay outcomes from PubChem.
Hits are enriched below; roughly 1.3% of the tested compounds scored in any of these assays.
LYPLA2 counter: LYPLA2 inhibitors, primary screen, counter-screen for PME1 inhibitor project, biochemical, fluorescence polarization, FP-Rh probe ABPP; Acyl-protein thioesterase 2 (Homo sapiens), O95372; recombinant LYPLA2; inhibition, % at 5.9 µM; 0.38% of 320,000 active; AID 2177, 2009;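 active = inhibition above the screen-wide mean plus 3 SD, limit set per campaign, cut at about 26% in these data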;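 note: 0% = LYPLA2 with DMSO and 100% = wells lacking LYPLA2 enzyme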
PME-1 primary: PME-1 inhibitors via competitive probe labeling, primary screen, biochemical, fluorescence polarization, FP-Rh probe, HTS; recombinant PME-1; 0.53% of 320,000 active; inhibition, % at 5.9 µM;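 active = inhibition above the campaign mean of all compounds plus 3 SD, cut at about 26% in these data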;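 note: competitive labeling of PME-1 active site by serine hydrolase directed probe; 0% = PME-1 with DMSO and 100% = wells lacking PME-1 enzyme; inhibitors block probe labeling so polarization falls and inhibition rises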
Target sequence (Q9Y570 whole entry, looked up): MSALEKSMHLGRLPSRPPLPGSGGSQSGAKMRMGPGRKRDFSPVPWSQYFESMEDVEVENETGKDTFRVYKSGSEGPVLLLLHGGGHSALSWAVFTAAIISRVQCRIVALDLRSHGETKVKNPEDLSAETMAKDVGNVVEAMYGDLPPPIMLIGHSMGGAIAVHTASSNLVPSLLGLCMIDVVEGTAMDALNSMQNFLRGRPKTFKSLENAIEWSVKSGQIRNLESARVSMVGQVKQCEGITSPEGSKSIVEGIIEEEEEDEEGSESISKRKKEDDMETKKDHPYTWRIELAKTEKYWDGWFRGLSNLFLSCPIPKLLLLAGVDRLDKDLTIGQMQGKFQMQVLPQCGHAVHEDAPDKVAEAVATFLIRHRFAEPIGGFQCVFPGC
PAD4 FP inh: human PAD4 inhibitors, primary screen, biochemical, fluorescence polarization, 1536-well format | 0.41% of 330,000 active | Protein-arginine deiminase type-4 (Homo sapiens), Q9UM07 | recombinant PAD4, RCA probe fluorescence polarization | inhibition, % at 6.36 µM;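 active = percent inhibition above a cutoff equal to the mean of all tested compounds plus 3 SD, cut at about 15% in these data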;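 note: 0% = PAD4 with RCA probe and DMSO and 100% = probe without PAD4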
LYPLA1 inh: LYPLA1 inhibitors, primary screen, counter-screen for PME1 inhibitor project, biochemical, fluorescence polarization, FP-Rh probe ABPP. Acyl-protein thioesterase 1 (Homo sapiens), O75608. recombinant LYPLA1. inhibition, % at 5.9 µM. 0.16% of 320,000 active. AID 2174, 2009;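 active = inhibition above the mean of all tested compounds plus 3 SD, set per campaign, cut at about 14% in these data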;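 note: inhibitors block serine hydrolase probe labeling of LYPLA1 so polarization falls; 0% = enzyme with DMSO and 100% = wells lacking LYPLA1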
Target sequence (O75608 whole entry, looked up): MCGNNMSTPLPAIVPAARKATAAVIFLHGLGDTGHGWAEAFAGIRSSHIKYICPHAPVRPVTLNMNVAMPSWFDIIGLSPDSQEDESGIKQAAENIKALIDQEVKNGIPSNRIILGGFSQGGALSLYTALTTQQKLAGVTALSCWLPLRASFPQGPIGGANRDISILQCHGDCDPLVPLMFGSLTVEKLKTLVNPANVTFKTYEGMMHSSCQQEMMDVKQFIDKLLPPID
RBBP9 inhibitor: human RBBP9 inhibitors, primary screen, biochemical, fluorescence polarization, FP-Rh probe, HTS | recombinant RBBP9 | inhibition, % at 7.94 µM | 0.2% of 220,000 active | AID 1515, 2009;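 active = inhibition above the campaign mean of all tested compounds plus 3 SD, cut at about 14% in these data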;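 note: plate controls were DMSO wells with RBBP9 for no effect and wells lacking RBBP9 protein for full effect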
Target sequence (O75884 whole entry, looked up): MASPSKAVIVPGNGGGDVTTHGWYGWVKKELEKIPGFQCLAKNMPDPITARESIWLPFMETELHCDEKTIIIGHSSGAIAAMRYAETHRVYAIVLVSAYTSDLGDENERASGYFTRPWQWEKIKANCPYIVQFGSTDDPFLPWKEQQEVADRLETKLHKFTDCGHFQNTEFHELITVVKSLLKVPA
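Controls: DMSO-treated enzyme wells and wells lacking RBBP9 | Material: RBBP9 protein | Technique: Fluorescence polarization | Replication: Single well per compound, no replicates | Buffer or medium: Tris-NaCl-Pluronic buffer, pH 8.0 | Timing: 30 min compound preincubation, 45 min probe labeling, 25 °C | Read-out basis: Percent inhibition from mP, scaled between DMSO and no-protein wells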
Fam108B inh: mouse Fam108B serine hydrolase inhibitors, primary screen, counter-screen for RBBP9 inhibitor project, biochemical, fluorescence polarization. recombinant Fam108B, FP-Rh probe fluorescence polarization. inhibition, % at 9.51 µM. 0.33% of 300,000 active. AID 1947, 2009;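 active = inhibition above the screen mean inhibition plus 3 SD, computed separately per campaign, cut at about 18% in these data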;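 note: inhibitors lower polarization as less probe binds the enzyme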
LYPLA2 confirm: LYPLA2 inhibitors, retest, confirmation, counter-screen for PME1 inhibitor project, biochemical, fluorescence polarization, FP-Rh probe ABPP; AID 2232, 2010; shares compounds with LYPLA2 counter; recombinant LYPLA2; 72% of 1,100 active; inhibition, % at 5.9 µM;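 active = mean inhibition across replicates above the hit cutoff set in the primary screen, cut at about 26% in these data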;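 note: blocked labeling of the enzyme by serine hydrolase FP-Rh probe lowers polarization; 0% = enzyme with DMSO and 100% = wells lacking LYPLA2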
LYPLA2 gel ABPP: LYPLA2 inhibitors in proteome, late-stage follow-up, gel-based competitive ABPP, fluorescence, assay provider | shares compounds with LYPLA2 counter | rhLYPLA2 in mouse brain proteome, gel ABPP FP-Rh | inhibition, % at 20 µM | 30% of 150 active | AID 652029, 2013;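 active = inhibition of LYPLA2 enzyme probe labeling above about 50%, limit read from the data; inactive = inhibition below that limit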;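 note: loss of FP-Rh probe labeling of the LYPLA2 gel band measured as band density; 0% = DMSO only control band and 100% = blank gel background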
The depositor's hits bear a star; / = no result given.

SMILES | LYPLA2 counter | PME-1 primary | PAD4 FP inh | LYPLA1 inh | RBBP9 inhibitor | Fam108B inh | LYPLA2 confirm | others
N#Cc1ccc(CN2CCN(C(=O)C3CC(=O)N(c4ccccc4F)C3)CC2)cc1 (configuration not stated) | / | / | 0.7 | / | / | / | /
Cc1ccc(N=C2NC(=O)CC(C(=O)Nc3ccc4c(c3)OCO4)S2)cc1 (configuration not stated) | 28.0* | -5.9 | -0.1 | 3.3 | -3.0 | -0.7 | 13.2
Cc1ccc(C(C)C)c(OCC(=O)N/N=C2\CC(=O)CC(C)(C)C2)c1 | 3.5 | 2.8 | -2.1 | -0.4 | / | -3.3 | /
Cc1ccc(C(=O)Nc2nnc(CC(=O)N/N=C/c3ccncc3)s2)cc1 | -10.7 | -5.3 | 4.2 | -10.6 | -4.6 | -5.9 | /
Cc1cccnc1NC(=O)C(c1ccccc1)c1ccccc1 | 26.6* | -6.7 | 1.3 | -0.3 | / | -1.9 | -0.9
C#CCOCCOCCOCCNc1nc(N2CCN(C(=O)[C@H](Cc3cc4ccccc4[nH]3)n3cc([C@@H](N)C(C)CC)nn3)CC2)nc(N2CCN(C(=O)[C@H](CCCCN)n3cc([C@@H](N)CO)nn3)CC2)n1 (some centres not stated) | -2.9 | 4.0 | -4.3 | 0.7 | -8.5 | -5.4 | /
Cc1sc2ncnc(OCC(=O)c3ccc(S(=O)(=O)N4CCCC4)cc3)c2c1C | 27.6* | 6.2 | -8.8 | -8.3 | -3.1 | 2.7 | 15.4
O=C(NCCN1CCN(c2ccccc2)CC1)c1cccc(Cl)c1 | 1.8 | -2.9 | -3.1 | -1.4 | / | 1.5 | /
O=C(COC(=O)c1ccc(CO)cc1)c1ccc(S(=O)(=O)N2CCCCC2)cc1 | 13.8 | -0.3 | 0.2 | -0.6 | / | / | /
CCOC(=O)Cn1nc(C)n(-c2ccc(F)cc2)c1=O | -3.6 | -2.6 | -1.0 | 0.2 | -2.3 | -11.0 | /
CCOC(=O)C1CCN(C(=O)c2ccc(Oc3cc(Cl)cc(Cl)c3)o2)CC1 | 26.5* | 1.8 | -0.3 | 4.2 | 6.4 | -1.6 | 48.9*
Cc1nc2sccn2c(=O)c1S(=O)(=O)NCC(C)c1ccccc1 (configuration not stated) | 4.8 | 2.5 | 3.3 | 1.6 | / | 4.7 | /
O=C1NC(=O)/C(=C\c2ccc(Oc3ccc([N+](=O)[O-])cn3)cc2)S1 | 10.6 | 4.1 | -3.7 | 1.6 | -1.7 | 0.2 | /
COc1ccccc1NC(=O)CCCCCN1C(=O)c2cccc([N+](=O)[O-])c2C1=O | -2.6 | -0.3 | 0.0 | -2.0 | / | 0.0 | /
O=C(CN1C(=O)NC2(CCCC2)C1=O)Nc1ccc(S(=O)(=O)N2CCOCC2)cc1 | 30.4* | 4.1 | -2.2 | 4.3 | -4.8 | -7.0 | 1.0
O=[N+]([O-])c1cc(Cl)ccc1Oc1ccc(-c2nnco2)cc1 | 27.0* | 11.8 | -1.7 | 7.3 | -6.9 | -3.6 | 28.1*
CCOC(=O)c1[nH]c(CN2CCN(c3ccc(OC)cc3)CC2)c(C(=O)OCC)c1C | 26.8* | 1.6 | 4.5 | -1.6 | / | 2.6 | -2.4
COc1ccc(S(=O)(=O)NCc2ccc(C(=O)N3CCc4ccccc4C3)cc2)cc1 | 47.8* | 2.8 | -2.4 | 3.8 | -11.1 | 3.6 | 56.9* | LYPLA2 gel ABPP=28.0
N#Cc1nc(-c2ccco2)oc1N1CCN(c2ccccc2)CC1 | 26.3* | 1.2 | 1.4 | 5.9 | 3.9 | -0.1 | 17.2
N#Cc1sc2nc(C3CC3)cc(-c3ccccc3)c2c1N | -0.6 | 2.1 | 7.0 | -1.2 | -4.7 | 0.2 | /
CCC(=O)NC(=S)Nc1ccc(N2CCN(C(=O)c3ccc(Cl)cc3)CC2)cc1 | 29.0* | 8.0 | -2.0 | 2.3 | -7.0 | 4.3 | 35.5*
CCN(CC)S(=O)(=O)c1cc(NC(=O)COC(=O)c2ccc(NC(=O)CC#N)cc2)ccc1C | -9.7 | -1.6 | -6.3 | -16.5 | -9.5 | -3.0 | /
O=C(C1CCC(CNS(=O)(=O)c2cccs2)CC1)N1CCN(c2ccc(Cl)cc2)CC1 (configuration not stated) | 35.9* | 4.5 | -2.3 | 1.1 | / | 0.7 | 33.7*
Cc1c(N(C)S(=O)(=O)c2cccc(C(=O)NC(C)C)c2)c(=O)n(-c2ccccc2)n1C | -15.2 | -10.7 | -11.0 | -3.9 | / | -3.1 | /
COc1ccc(N2CCN(C(=O)c3ccc(CNS(=O)(=O)c4cccc(OC)c4)cc3)CC2)cc1 | 31.2* | 5.8 | 2.5 | 0.0 | / | 1.3 | 16.1
SMILES | LYPLA2 counter | PME-1 primary | PAD4 FP inh | LYPLA1 inh | RBBP9 inhibitor | Fam108B inh | LYPLA2 confirm | others
COc1ccc(CC(=O)Nc2cccc(-c3nnc(-c4ccc(C)cc4)o3)c2)cc1OC | 30.7* | -5.2 | 1.1 | -3.1 | 1.1 | -8.4 | 13.0
O=C(/C=C/c1ccc([N+](=O)[O-])cc1)N1CCN(Cc2ccccc2)CC1 | 31.8* | 3.8 | -5.3 | 5.5 | / | -1.4 | 39.5*
O=C(ON=C1CCN(c2ccc([N+](=O)[O-])cc2)CC1)c1ccccc1 | 36.6* | -2.7 | -1.1 | 3.6 | -4.3 | -3.7 | 35.4*
COc1cc(/C=C2\C(=O)ON=C2c2ccc(Cl)cc2)ccc1O | -6.1 | -13.7 | -5.2 | -4.9 | / | -0.8 | /
Cc1cccc(NC(=O)CN2C(=O)S/C(=C\c3ccc(-c4cccc(C(=O)O)c4C)o3)C2=O)c1 | 29.1* | -7.5 | -4.6 | 3.1 | -9.3 | -0.7 | 35.2*
CCCNC(=O)c1ccc(N2CCC3(CC2)CC(c2ccccc2)=NO3)c([N+](=O)[O-])c1 | 28.0* | 5.1 | 4.5 | 0.6 | / | 0.0 | 25.2
CC(=O)Nc1ccc(N2CCN(c3ccc(C(F)(F)F)cn3)CC2)nc1 | 52.3* | -2.5 | 3.9 | 3.9 | 2.9 | -4.3 | 51.0* | LYPLA2 gel ABPP=27.0
C=CCn1c(CCNC(=O)c2ccccc2F)nnc1SCC(=O)Nc1nc2ccccc2s1 | 4.0 | -1.0 | 6.8 | -1.1 | 3.1 | 3.1 | /
COc1ccc(CCNC(=O)COc2ccc(-c3ccc(C)cc3)cc2)cc1OC | 45.4* | -0.9 | 0.6 | -0.4 | -7.0 | -0.3 | 40.5*
CCCc1cc(=O)n2nc(N3CCC(C(=O)N4CCN(c5ccc(OC)cc5)CC4)CC3)sc2n1 | 51.0* | -8.2 | -1.0 | -6.5 | / | 1.1 | 48.7*
CC(C)(C)c1ccc(/C=N/Nc2ccc(C(=O)O)cc2)cc1 | 14.1 | 13.0 | 1.3 | 0.5 | -8.1 | 2.9 | /
COc1ccc(NC(=O)C2CC(=O)N(CCc3ccc(F)cc3)C2)c(OC)c1 (configuration not stated) | 0.0 | 4.4 | 1.4 | -0.7 | / | -0.4 | /
O=C(Nc1ccc(Cl)cc1F)c1ccc2c(c1)C(=O)N(Cc1ccncc1)C2=O | / | / | -2.2 | / | / | / | /
